The subject of experiment [1] is K562. As to the kind of experiment: Inhibition of erythroid differentiation in human K562 cell assessed benzidine positive cells at 800 uM after 6 days by benzidine staining assay. The experiment is classed as functional. More on the design: scale not given: the % may be the effect or the level left. A digest of the protocol: (§1)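 K562 cells seeded at 30 000 cells/mL and cultured with compound at the stated concentration for a 6-day induction period. Benzidine staining scores the percentage of hemoglobin-containing (benzidine-positive) cells. Values are average ± SD of three independent experiments.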

The test system of experiment [2] is K562. The experiment is described as follows: Antiproliferative activity against human K562 cells after 4 days. Type of experiment: functional, cell-based. Conditions: K562, 96 h.
Experiment [3] deals with K562. As to the kind of experiment: Inhibition of erythroid differentiation in human K562 cell assessed benzidine positive cells at 600 uM after 6 days by benzidine staining assay. Type of experiment: functional. More on the design: scale not given: the % may be the effect or the level left. A digest of the protocol:
as §1

Experiment [4] relates to K562. As to the kind of experiment: Inhibition of erythroid differentiation in human K562 cell assessed benzidine positive cells at 500 nM after 6 days by benzidine staining assay. Type of experiment: functional. More on the design: scale not given: the % may be the effect or the level left. The note with it: in the assay text read “at 100 nM” for “at 500 nM”. In a few lines:
as §1

Experiment [5] has as its system K562. The experiment is described as follows: Inhibition of erythroid differentiation in human K562 cell assessed benzidine positive cells at 400 uM after 6 days by benzidine staining assay. The experiment is classed as functional. In a few lines:
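K562 cells cultured with 400 µM compound for 6 days. The proportion of hemoglobin-containing cells was scored by benzidine staining. Values are average ± SD of four independent experiments.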

The test system of experiment [6] is K562. The experiment is described as follows: Inhibition of erythroid differentiation in human K562 cell assessed benzidine positive cells at 200 uM after 6 days by benzidine staining assay. The experiment is classed as functional. A digest of the protocol: as §1
Experiment [7] has as its system K562. As to the kind of experiment: Inhibition of erythroid differentiation in human K562 cell assessed benzidine positive cells at 100 uM after 6 days by benzidine staining assay. Type of experiment: functional. More on the design: scale not given: the % may be the effect or the level left. In a few lines:
as §1

For the next experiment, the system named is MCF7. The experiment is described as follows: Antiproliferative activity against human MCF7 cells after 4 days. The experiment is classed as functional, cell-based. Conditions: MCF7, 96 h.
A short description of experiment [8]: Antiproliferative activity against human IB3-1 cells after 4 days. Type of experiment: functional, cell-based. Conditions: IB3-1, 96 h.
In the next experiment the test system is RD. As to the kind of experiment: Antiproliferative activity against human RD cells after 4 days. The experiment is classed as functional, cell-based. Conditions: 96 h.
Experiment [9] concerns K562. As to the kind of experiment: Antiproliferative activity against human K562 cells after 4 days. The note with it: K562, 96 h.
The subject of a further experiment is MDA-MB-231. The experiment is described as follows: Antiproliferative activity against human MDA-MB-231 cells after 4 days. The experiment is classed as functional, cell-based. Conditions: MDA-MB-231, 96 h.
Experiment [10] has as its system K562. The experiment is described as follows: Inhibition of erythroid differentiation in human K562 cell assessed benzidine positive cells at 300 uM after 6 days by benzidine staining assay. The experiment is classed as functional. More on the design: scale not given: the % may be the effect or the level left. In a few lines:
as §1

The test system of experiment [11] is K562. The experiment is described as follows: Inhibition of erythroid differentiation in human K562 cell assessed benzidine positive cells at 2 mM after 6 days by benzidine staining assay. Type of experiment: functional. More on the design: scale not given: the % may be the effect or the level left. A digest of the protocol: as §1
Experiment [12] deals with K562. As to the kind of experiment: Inhibition of erythroid differentiation in human K562 cell assessed benzidine positive cells at 1 mM after 6 days by benzidine staining assay. Type of experiment: functional. More on the design: scale not given: the % may be the effect or the level left. A digest of the protocol: as §1

Active and inactive are the calls of the source. The calls are words filed in the database; no cut-off is given here. Where only a bound is given, the exact number is not on record here.

As a reminder, the IC50 is the concentration that gives 50% inhibition. `CCOC(=O)Cn1cc(C(=O)NCCOCCNC(=O)c2cn(CC(=O)OCC)c(=O)[nH]c2=O)c(=O)[nH]c1=O` returned an Activity with K562 [1] of 1%. The molecule also had an IC50 with K562 [2] of more than 800 µM.

In the case of `CCCCNC(=O)c1cn(C)c(=O)[nH]c1=O`, the Activity in the experiment on K562 [1] stood at 5%. The molecule also gave an IC50 with K562 [2] of 536 µM.

Consider `CCCCCCCCn1cc(C(=O)NCCCCCCCNC(=O)c2cn(CCCCCCCC)c(=O)[nH]c2=O)c(=O)[nH]c1=O`, for which the 50% inhibitory concentration (IC50) with K562 [2] came to 220 µM. The molecule also returned an Activity in the experiment with K562 [3] of 50%.

Regarding `CO[C@H](C(=O)[C@@H](O)[C@@H](C)O)[C@@H]1Cc2cc3cc(O[C@H]4C[C@@H](O[C@@H]5C[C@@H](O)[C@H](O)[C@@H](C)O5)[C@H](O)[C@@H](C)O4)c(C)c(O)c3c(O)c2C(=O)[C@H]1O[C@H]1C[C@@H](O[C@@H]2C[C@@H](O)[C@@H](O[C@@H]3C[C@](C)(O)[C@H](O)[C@@H](C)O3)[C@@H](C)O2)[C@H](O)[C@@H](C)O1` [PLICAMYCIN], the Activity in the experiment on K562 [4] worked out at 86.8%.

As to `CCCCCCCCn1cc(C(=O)NCc2ccccc2)c(=O)[nH]c1=O`, the outcome with K562 [5], in the experiment with K562 [6] and in the experiment with K562 [3] was inactive. Besides, the IC50 with K562 [2] stood at 75 µM. Besides, the Activity with K562 [7] came out at 5%.

On to `CCCCCCCCn1cc(C(=O)NCc2ccc3ccc(CNC(=O)c4cn(CCCCCCCC)c(=O)[nH]c4=O)cc3c2)c(=O)[nH]c1=O`, for which the Activity in the experiment on K562 [5] stood at 52%; with K562 [3], 78%. Moreover, the IC50 with MCF7 amounted to 197 µM; in experiment [8], 505 µM; in the experiment on RD, 76.6 µM; in the experiment on K562 [2], 517 µM; in the experiment with K562 [9] it was 517 µM; in the experiment on MDA-MB-231, 171 µM.

The molecule `CCCCCCCCn1cc(C(=O)NCc2cccc(CNC(=O)c3cn(CCCCCCCC)c(=O)[nH]c3=O)c2)c(=O)[nH]c1=O` displayed an Activity in the experiment on K562 [6] of 40%. The molecule further came in with an IC50 with K562 [2] of 247 µM.

In the case of `CCCCCCCCn1cc(C(=O)O)c(=O)[nH]c1=O`, the IC50 in the experiment on K562 [2] amounted to 247 µM. This molecule registered an Activity with K562 [10] of 30%.

Regarding `CCCCCCCCn1cc(C(=O)NCCCCCCNC(=O)c2cn(CCCCCCCC)c(=O)[nH]c2=O)c(=O)[nH]c1=O`, half-maximal inhibition in the experiment with K562 [2] (IC50) required 600 µM. The molecule also yielded an Activity in the experiment on K562 [3] of 40%.

On to `COC(=O)c1c[nH]c(=O)[nH]c1=O` [ISOOROTIC ACID METHYL ESTER], for which, in the experiment on K562 [1], the Activity was determined as 5%. For the same molecule, the IC50 with K562 [2] is more than 800 µM.

As for `CCCC(=O)O` [BUTYRIC ACID], in the experiment with K562 [11], the Activity was 32.5%.

As for `CCCCCCCCn1cc(C(=O)NCCCCCCCCNC(=O)c2cn(CCCCCCCC)c(=O)[nH]c2=O)c(=O)[nH]c1=O`, inhibition in the experiment with K562 [2] was half-maximal at 420 µM (IC50). This molecule also came in with an Activity in the experiment with K562 [3] of 45%.

In the experiment with K562 [12], `CO[C@H]1C[C@@H]2CC[C@@H](C)[C@@](O)(O2)C(=O)C(=O)N2CCCC[C@H]2C(=O)O[C@H]([C@H](C)C[C@@H]2CC[C@@H](O)[C@H](OC)C2)CC(=O)[C@H](C)/C=C(\C)[C@@H](O)[C@@H](OC)C(=O)[C@H](C)C[C@H](C)/C=C/C=C/C=C/1C` [SIROLIMUS] returned an Activity of 75.5%.

These data come from ChEMBL document CHEMBL1139356, “New uracil dimers showing erythroid differentiation inducing activities” (J Med Chem, 2009).
